Reference: ChEMBL document CHEMBL4725352, “Identification of New Nitric Oxide-Donating Peptides with Dual Biofilm Eradication and Antibacterial Activities for Intervention of Device-Related Infections” (J Med Chem, 2020)
pIC50: −log10 of the molar value. Activity calls are given as the source filed them. The calls are words filed in the database; no cut-off is given here. Where a SMILES comes first, the peptide text is derived from it. The star is where a group is joined. X1 = COC(=O)[C@H](Cc1ccc(Oc2no[n+]([O-])c2S(=O)(=O)c2ccccc2)cc1)NC(=O)CCCc1cn(CC(=O)*)nn1

Columns and labels:
[1] = tested on: Staphylococcus aureus; experiment: Antibiofilm activity against Staphylococcus aureus ATCC 6538 assessed as inhibition of continuous biofilm growth at 100 uM incubated for 1-2 hrs by biofilm dynamic detection assay; type: functional, organism-based; conditions: time hrs 1-2
Outline: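 S. aureus biofilm grown 24 h at 37 °C, 5% CO₂ from 10⁸ cfu/mL in TSB while impedance was recorded in real time (xCELLigence RTCA). Supernatant removed, saline-washed three times, then compound added at 100 µM in TSB. Biofilm index read every 15 min for 9 h, blank subtracted and normalised 0–1, compared with TSB control.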

[2] = tested on: Staphylococcus aureus; experiment: (§1) Antibiofilm activity against Staphylococcus aureus ATCC 6538 infected in mouse assessed as reduction in bacterial infection by measuring colony counts at 0.25 umol/kg, sc administered every 12 hrs for 3 days by plate colony counting assay (reference value: 6.40 +/- 0.28); type: functional; conditions: dose 0.25 µmol/kg
[3] = tested on: Staphylococcus aureus; experiment: Antibiofilm activity against Staphylococcus aureus ATCC 6538 infected in mouse assessed as reduction in bacterial inflammation in vicinity tissues of implanted site at 0.25 umol/kg, sc administered every 12 hrs for 3 days by H and E staining based assay; type: functional, organism-based; conditions: dose 0.25 µmol/kg
Outline: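 Mouse PDMS-implant S. aureus biofilm model dosed 0.25 µmol/kg sc in 5% DMSO/saline every 12 h for 3 days. Muscle tissue near the implant site was fixed 24 h, paraffin-embedded, sectioned and H&E stained to assess bacterial spread.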

[4] = tested on: Staphylococcus aureus; experiment: Antibiofilm activity against Staphylococcus aureus ATCC 6538 assessed as decrease in living bacterial cells in biofilm on bottom of confocal dish at 100 uM incubated for 12 hrs by live-cell fluorescence staining assay; type: functional
Outline: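 S. aureus (10⁸ cfu/mL, 2 mL) cultured one day at 37 °C, 5% CO₂ in confocal dishes, then washed 3× with saline. TSB with compound at 100 µM was added for 12 h. The dish was washed and live-cell fluorescence stained for 15 min. Bottom biofilm was imaged by 3D confocal microscopy.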

[5] = tested on: Staphylococcus aureus; experiment: Antimicrobial activity against Staphylococcus aureus ATCC 6538 incubated for 20 hrs by microdilution assay; type: functional
[6] = tested on: Escherichia coli; experiment: Antibiofilm activity against Escherichia coli ATCC 8099 assessed as inhibition of biofilm formation at 100 uM incubated for 12 hrs by crystal violet staining assay relative to control; type: functional
Outline: (§2)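 Bacterial culture (10⁸ cfu/mL) grown 24 h in 96-well plates, then washed 3× with saline. Wells were incubated 12 h with test compound in TSB. Biofilm was fixed with methanol 15 min and stained with 1% crystal violet 5 min at room temperature. Dye was solubilized in ethanol for 30 min at 37 °C and OD read at 600 nm. Compared with vehicle control; mean ± S.D., n = 3.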

[7] = tested on: Staphylococcus aureus; experiment: Antibiofilm activity against Staphylococcus aureus ATCC 6538 assessed as dispersion of formed biofilms at 100 uM incubated for 12 hrs by scanning electron microscopy; type: functional, organism-based
Outline: (§3)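 Bacteria (10⁸ cfu/mL) grown on silicon slices in TSB for 24 h. Medium was removed and slices washed 3× with saline. Slices were then incubated 12 h in TSB containing test compound at 100 µM, or TSB alone. Slices were gold-sputtered and imaged by cold field emission SEM.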

[8] = tested on: Escherichia coli; experiment: Antibiofilm activity against Escherichia coli ATCC 8099 assessed as dispersion of formed biofilms at 100 uM incubated for 12 hrs by scanning electron microscopy; type: functional, organism-based; outline: as §3
[9] = tested on: Staphylococcus aureus; experiment: Antibiofilm activity against Staphylococcus aureus ATCC 6538 assessed as inhibition of biofilm formation at 100 uM incubated for 12 hrs by crystal violet staining assay relative to control; type: functional; outline: as §2
[10] = tested on: Escherichia coli; experiment: Antimicrobial activity against Escherichia coli ATCC 8099 incubated for 20 hrs by microdilution assay; type: functional
[11] = tested on: Escherichia coli; experiment: Induction of NO release in Escherichia coli ATCC 8099 at 10 uM incubated for 4 hrs by Griess assay; type: functional, organism-based
Outline: (§4)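 Bacteria (10⁸ cfu/mL in saline) incubated with compound at 10 µM for 4 h at 37 °C, 5% CO₂. Cells were centrifuged and lysed, and the lysate centrifuged at 10,000 g for 5 min. Nitrite in the supernatant was measured by Griess reagent at 540 nm against a NaNO₂ standard curve.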

[12] = tested on: Staphylococcus aureus; experiment: Antibiofilm activity against Staphylococcus aureus ATCC 6538 assessed as inhibition of continuous biofilm growth at 100 uM measured every 15 mins for 9 hrs by biofilm dynamic detection assay; type: functional, organism-based
Outline: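 S. aureus (10⁸ cfu/mL in TSB) grown one day at 37 °C, 5% CO₂ on a real-time impedance cell analyzer to form biofilm. After saline washes (3×), medium containing compound at 100 µM was added. Biofilm index was recorded every 15 min for 9 h, blank-subtracted and normalized (lowest point 0, highest 1).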

[13] = tested on: Staphylococcus aureus; experiment: Induction of NO release in Staphylococcus aureus ATCC 6538 at 10 uM incubated for 4 hrs by Griess assay; type: functional, organism-based; outline: as §4
[14] = tested on: Staphylococcus aureus; experiment: Antibiofilm activity against Staphylococcus aureus ATCC 6538 assessed as inhibition of biofilm formation at 100 uM incubated for 12 hrs in presence of NO scavenger PTIO by crystal violet staining assay relative to control; type: functional, organism-based
[15] = tested on: Escherichia coli; experiment: Antibiofilm activity against Escherichia coli ATCC 8099 assessed as inhibition of biofilm formation at 100 uM incubated for 12 hrs in presence of NO scavenger PTIO by crystal violet staining assay relative to control; type: functional, organism-based
[16] = tested on: Staphylococcus aureus; experiment: Antibacterial activity against Staphylococcus aureus ATCC 6538 assessed as killing of living planktonic bacterial cells in supernatant at 100 uM incubated for 12 hrs by OD measurement
[17] = tested on: Cell membrane; experiment: Induction of cell membrane rupture in Escherichia coli […] ATCC 8099 at 200 uM incubated for 60 mins by scanning electron microscopy; type: subcellular
Outline: (§5)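 Bacteria incubated in TSB alone or TSB with compound at 200 µM for 60 min. Cells were pelleted, fixed in 4% paraformaldehyde, dropped onto silicon slices, gold-sputtered and imaged by cold field emission SEM.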

[18] = tested on: Cell membrane; experiment: Induction of cell membrane rupture in Escherichia coli ATCC 8099 assessed as induction of cell content spillage at 200 uM incubated for 60 mins by scanning electron microscopy; outline: as §5
[19] = tested on: Cell membrane; experiment: Induction of cell membrane rupture in Staphylococcus aureus ATCC 6538 at 200 uM incubated for 60 mins by scanning electron microscopy; outline: as §5
[20] = tested on: Cell membrane; experiment: Induction of cell membrane rupture in Staphylococcus aureus ATCC 6538 assessed as induction of cell content spillage at 200 uM incubated for 60 mins by scanning electron microscopy; outline: as §5
[21] = Toxicity in rat assessed as effect on blood as effect on blood pressure at 0.172 umol/kg, sc measured after 6 hrs post dose by non-invasive blood pressure monitoring; type: organism-based; conditions: in vivo, dose 0.172 µmol/kg
Outline: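 Healthy rats given a single sc dose of 0.172 µmol/kg in aqueous solution, with saline as control. Tail-artery blood pressure measured non-invasively at 0, 1, 3 and 6 h.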

[22] = tested on: Erythrocyte; experiment: Induction of hemolysis in mouse erythrocytes incubated for 3 hrs; type: cell-based
Outline: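 2% erythrocyte suspension from mouse blood, mixed with sample in 0.9% NaCl. Controls were saline (negative) and water (positive). Incubated 3 h at 37 °C, 5% CO₂; hemolysis degree calculated by standard curve. Dose-dependent series; HC₅₀ derived.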

[23] = tested on: Staphylococcus aureus; experiment: Induction of NO release in CDNB-pretreated Staphylococcus aureus ATCC 6538 at 10 uM incubated for 4 hrs by Griess assay; type: functional, organism-based
Outline: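 S. aureus (10⁸ cfu/mL in saline) pretreated with 100 µM CDNB for 0.5 h at 37 °C, then pelleted. Cells were incubated with compound at 10 µM in saline for 4 h. After lysis, nitrite was quantified by Griess reagent at 540 nm against a NaNO₂ standard curve.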

[24] = tested on: Staphylococcus aureus; experiment: as §1, with “days co-treated with 0.25 umol/kg NO scavenger PTIO” for “days”; type: functional; conditions: dose 0.25 µmol/kg
[25] = tested on: Staphylococcus aureus; experiment: Antibiofilm activity against Staphylococcus aureus ATCC 6538 infected in mouse assessed as reduction in skin ulceration near implanted site at 0.25 umol/kg, sc administered every 12 hrs for 3 days; type: functional, organism-based; conditions: dose 0.25 µmol/kg
Outline: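 Mouse PDMS-implant S. aureus biofilm model (biofilm-coated slices placed subcutaneously in the back). Dosing was 0.25 µmol/kg sc in 5% DMSO/saline every 12 h for 3 days. Skin at the implant site was photographed every 12 h after implantation for ulceration.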

CC(=O)OCC1=C(C(=O)O)N2C(=O)[C@@H](NC(=O)CCC[C@@H](N)C(=O)O)[C@H]2SC1 [CEPHALOSPORIN C]
inhibition [1]: Active | Activity [2]: 4.97 log10CFU | inhibition [3]: Active | inhibition [4]: inactive

H-TRRKFWKKVLNGALKIAPFLLG-OH
MIC [5]: > 50 µM | inhibition [1]: Active | Activity [2]: 5.4 log10CFU | inhibition [6]: inactive | Activity [7]: inactive | inhibition [3]: Active | Activity [8]: inactive | inhibition [9]: inactive | MIC [10]: > 50 µM | inhibition [4]: Active

COC(=O)[C@@H](N)Cc1ccc(Oc2no[n+]([O-])c2S(=O)(=O)c2ccccc2)cc1
MIC [5]: > 50 µM | Activity [2]: 4.91 log10CFU | inhibition at 100 µM [6]: 81.2% | Activity [11]: Active | Activity [7]: Active | inhibition [12]: inactive | Activity [13]: Active | inhibition [14]: inactive | Activity [8]: Active | inhibition [15]: inactive | inhibition at 100 µM [9]: 44.4% | Activity [16]: inactive | MIC [10]: > 50 µM | inhibition [4]: Active

CC[C@H](C)[C@H](NC(=O)[C@H](CCCCN)NC(=O)[C@H](CC(C)C)NC(=O)[C@H](C)NC(=O)CNC(=O)[C@H](CC(N)=O)NC(=O)[C@H](CC(C)C)NC(=O)[C@@H](NC(=O)[C@H](CCCCN)NC(=O)[C@H](CCCCN)NC(=O)[C@H](Cc1c[nH]c2ccccc12)NC(=O)[C@H](Cc1ccccc1)NC(=O)[C@H](CCCCN)NC(=O)[C@H](CCCNC(=N)N)NC(=O)[C@H](CCCNC(=N)N)NC(=O)[C@@H](NC(=O)Cn1cc(CCCC(=O)N[C@@H](Cc2ccc(Oc3no[n+]([O-])c3S(=O)(=O)c3ccccc3)cc2)C(=O)OC)nn1)[C@@H](C)O)C(C)C)C(=O)N[C@@H](C)C(=O)N1CCC[C@H]1C(=O)N[C@@H](Cc1ccccc1)C(=O)N[C@@H](CC(C)C)C(=O)N[C@@H](CC(C)C)C(=O)NCC(=O)O (X1-TRRKFWKKVLNGALKIAPFLLG-OH)
MIC [5]: > 50 µM | Activity [2]: 4.54 log10CFU | inhibition at 100 µM [6]: 80.9% | Activity [17]: Active | Activity [11]: Active | Activity [7]: Active | Activity [18]: Active | Activity [19]: Active | inhibition [12]: Active | Activity [13]: Active | Activity [20]: Active | inhibition [3]: Active | inhibition [14]: inactive | Activity [8]: Active | Activity [21]: Non-Toxic | pIC50 [22]: < 3.42 | Activity [23]: inactive | inhibition [15]: inactive | inhibition at 100 µM [9]: 64.1% | Activity [16]: Active | Activity [24]: 5.92 log10CFU | Activity [25]: Active | MIC [10]: > 50 µM | inhibition at 100 µM [4]: 100%
